In one experiment the test system is SR leukemia cells. Kind of experiment: NCI in vitro human tumor cell screen, SR. The class given is cell-based.
For experiment [1], the system named is NCI/ADR-RES ovarian cancer cells. In words: NCI in vitro human tumor cell screen, NCI/ADR-RES. It counts as cell-based. In a few lines:
(§1)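 NCI-60 panel screen. GI50 is the log concentration that […]. TGI is the log concentration giving total growth inhibition. LC50 is the log concentration needed to kill 50% of the test population.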

For experiment [2], the system named is MDA-MB-435 melanoma cells. Kind of experiment: NCI in vitro human tumor cell screen, MDA-MB-435. It counts as cell-based.
Experiment [3] relates to MDA-MB-468 breast cancer cells. Kind of experiment: NCI in vitro human tumor cell screen, MDA-MB-468. It counts as cell-based. In a few lines: as §1
The test system of experiment [4] is Colo205 colon cancer cells. In words: NCI in vitro human tumor cell screen, Colo205. The class given is cell-based. In outline:
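NCI-60 panel screen. GI50 is the log concentration that […]. TGI is the log concentration giving total growth inhibition.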

The subject of a further experiment is SK-MEL-5 melanoma cells. Kind of experiment: NCI in vitro human tumor cell screen, SK-MEL-5. The class given is cell-based. In outline: as §1
Experiment [5] relates to RXF 393 renal cancer cells. Kind of experiment: NCI in vitro human tumor cell screen, RXF 393. It counts as cell-based. In a few lines: as §1
The subject of experiment [6] is OVCAR-3 ovarian cancer cells. Kind of experiment: NCI in vitro human tumor cell screen, OVCAR-3. The class given is cell-based. In outline:
as §1

Experiment [7] has as its system DU-145 prostate cancer cells. Kind of experiment: NCI in vitro human tumor cell screen, DU-145. The class given is cell-based. In a few lines: as §1
The next experiment has as its system SF-295 CNS cancer cells. In words: NCI in vitro human tumor cell screen, SF-295. It counts as cell-based. In outline:
as §1

For another experiment, the system named is M14 melanoma cells. In words: NCI in vitro human tumor cell screen, M14. The class given is cell-based. In outline: as §1
Experiment [8] addresses pure porcine brain tubulin proteins (Sus scrofa, UniProt P02550+P02554). In words: In vitro tubulin polymerization assay. It counts as biochemical. Conditions: GPEM buffer, 37 °C, absorbance 340 nm.
In experiment [9] the test system is NCI-H522 non-small cell lung cancer cells. In words: NCI in vitro human tumor cell screen, NCI-H522. It counts as cell-based.
In a further experiment the test system is NCI-H522 cells. In words: MTT anti-proliferation assay, NCI-H522. Conditions: read-out: IC50 proliferation of NCI-H522 cells, 48 h incubation. The class given is cell-based, human. In outline: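 NCI-H522 cells in log-phase growth were exposed at 37 °C to test compound or DMSO vehicle in complete medium for 48 h. They were then given MTT (1 mg/mL in 1X PBS) for 2 h at 37 °C. Absorbance was read at 570 nm and corrected at 630 nm.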

The subject of experiment [10] is SK-OV-3 ovarian cancer cells. Kind of experiment: NCI in vitro human tumor cell screen, SK-OV-3. It counts as cell-based. In a few lines: as §1
Experiment [11] relates to α-tubulin and β-tubulin in NCI-H522 cells. In words: In vivo tubulin assembly assay. It counts as cell-based, human. Conditions: 24 h, 6h 10, 30, 100 nM, vincristine and paclitaxel 100 nM.

Where only a bound is given, the exact number is not on record here.

pure porcine brain tubulin proteins, sequence (P02550 whole entry): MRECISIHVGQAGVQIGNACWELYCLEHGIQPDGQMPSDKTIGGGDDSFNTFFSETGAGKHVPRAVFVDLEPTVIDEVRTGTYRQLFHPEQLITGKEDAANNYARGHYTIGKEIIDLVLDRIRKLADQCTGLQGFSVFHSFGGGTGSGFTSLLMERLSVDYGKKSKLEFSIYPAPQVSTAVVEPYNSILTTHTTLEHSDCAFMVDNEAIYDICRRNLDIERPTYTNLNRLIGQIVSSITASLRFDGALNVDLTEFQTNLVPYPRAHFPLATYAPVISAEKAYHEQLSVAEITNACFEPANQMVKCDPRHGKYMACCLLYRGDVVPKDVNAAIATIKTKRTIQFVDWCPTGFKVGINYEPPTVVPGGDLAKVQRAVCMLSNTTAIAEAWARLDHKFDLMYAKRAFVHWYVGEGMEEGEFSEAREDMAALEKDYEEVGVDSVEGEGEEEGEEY
pure porcine brain tubulin proteins, sequence (P02554 whole entry): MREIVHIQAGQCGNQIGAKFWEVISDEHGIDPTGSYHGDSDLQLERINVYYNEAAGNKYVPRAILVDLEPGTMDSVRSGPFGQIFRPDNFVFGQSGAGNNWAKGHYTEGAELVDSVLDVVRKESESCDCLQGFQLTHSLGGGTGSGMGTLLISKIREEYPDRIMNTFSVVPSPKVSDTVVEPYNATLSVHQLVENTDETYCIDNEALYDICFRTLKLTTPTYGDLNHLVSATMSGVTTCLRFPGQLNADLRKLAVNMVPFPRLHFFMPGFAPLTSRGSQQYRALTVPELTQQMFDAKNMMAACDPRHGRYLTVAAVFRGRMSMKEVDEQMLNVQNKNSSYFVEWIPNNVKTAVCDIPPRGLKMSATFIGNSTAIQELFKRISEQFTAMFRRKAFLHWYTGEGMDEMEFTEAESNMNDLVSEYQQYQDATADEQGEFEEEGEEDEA

On to “2-(3-hydroxy-5-methoxyphenyl)-6-pyrrolidin-1-ylquinolin-4-one [Compound 6h]”, for which the logGI50 with SR leukemia cells was less than −8.00; in experiment [1], −7.21; in [2], less than −8.00; in [3], −6.58; in experiment [4] it was −7.27; in the experiment on SK-MEL-5 melanoma cells, −7.61. The logGI50 is −7.39 in [5]; −7.63 in [6]; −7.51 in experiment [7]; −6.96 in the experiment with SF-295 CNS cancer cells; −7.52 in the experiment with M14 melanoma cells; less than −8.00 in experiment [9]. The same molecule showed a logGI50 in experiment [10] of −7.63. Moreover, the logLC50 in the experiment with SR leukemia cells is recorded as more than −4.00; in experiment [1], more than −4.00; in [3] it was more than −4.00; with SK-MEL-5 melanoma cells, −6.31; in [5], more than −4.00; in experiment [6], −5.19. Moreover, the logLC50 in experiment [7] is more than −4.00; in the experiment on SF-295 CNS cancer cells, more than −4.00; in the experiment with M14 melanoma cells it was more than −4.00; in experiment [9], −5.41; in experiment [10], more than −4.00. Further, the logTGI in the experiment on SR leukemia cells is listed as more than −4.00; in experiment [1], −6.29; in experiment [2] it was −7.53; in [3] it was −5.70; in [4] it was −6.66; in the experiment on SK-MEL-5 melanoma cells, −7.18. In addition, the logTGI in experiment [5] was −4.62; in [6], −7.05; in experiment [7], −6.59; in the experiment with SF-295 CNS cancer cells it was −4.95; in the experiment on M14 melanoma cells it was −4.80; in experiment [9], less than −8.00. Moreover, in experiment [10], the logTGI is given as −4.60. The “effect on tubulin polymerization” value in experiment [8] is “inhibited tubulin polymerization in a concentration-dependent manner”. Further, the IC50 in the experiment on NCI-H522 cells was 42.3 ± 1.2 nM.
As for `CC(=O)O[C@H]1C(=O)[C@@]2(C)[C@H]([C@H](OC(=O)c3ccccc3)[C@]3(O)C[C@H](OC(=O)[C@H](O)[C@@H](NC(=O)c4ccccc4)c4ccccc4)C(C)=C1C3(C)C)[C@]1(OC(C)=O)CO[C@@H]1C[C@@H]2O` [paclitaxel], the “effect on α-tubulin and β-tubulin in the cytoskeletal fraction” value in experiment [11] is reported as “caused tubulin polymerization”.
As for `CC[C@]1(O)C[C@@H]2CN(CCc3c([nH]c4ccccc34)[C@@](C(=O)OC)(c3cc4c(cc3OC)N(C)[C@H]3[C@@](O)(C(=O)OC)[C@H](OC(C)=O)[C@]5(CC)C=CCN6CC[C@]43[C@@H]65)C2)C1` [vinblastine], the “effect on tubulin polymerization” value in experiment [8] is “inhibited tubulin polymerization”.
On the same count and under the same terms, then `CC[C@]1(O)C[C@H]2CN(CCc3c([nH]c4ccccc34)[C@@](C(=O)OC)(c3cc4c(cc3OC)N(C=O)[C@H]3[C@@](O)(C(=O)OC)[C@H](OC(C)=O)[C@]5(CC)C=CCN6CC[C@]43[C@@H]65)C2)C1` [vincristine], with “inhibited tubulin polymerization”.
